Active and inactive are the calls of the source. No cut-off for these calls is given here.
What was measured:
[1] = target: Phospholipase A and acyltransferase 3 (Homo sapiens) (UniProt P53816); assay: Inhibition of full-length C-terminal FLAG-tagged human PLAAT3 expressed in HEK293T cell lysate at 10 uM preincubated for 30 mins followed by MB064 addition and measured after 20 mins by SDS-PAGE based ABPP analysis; assay type: cell-free; settings: HEK-293T
How it was run: (§1)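 Cytosol from HEK293T cells transiently transfected (PEI) with C-terminal FLAG-tagged human PLAAT, harvested 48–72 h. Inhibitor 10 μM, 30 min rt, then MB064 probe 20 min rt. Protein/MB064: PLAAT2 0.25 μg/μL, 250 nM; PLAAT3 0.5 μg/μL, 250 nM; PLAAT4 1 μg/μL, 500 nM; PLAAT5 1 μg/μL, 500 nM. Read-out: in-gel fluorescence after SDS-PAGE, normalized to Coomassie. Triplicate.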

[2] = target: T1, Phospholipase A and acyltransferase 2 (Homo sapiens) (UniProt Q9NWW9); assay: Inhibition of full-length C-terminal FLAG-tagged human PLAAT2 expressed in HEK293T cell lysate at 10 uM preincubated for 30 mins followed by MB064 addition and measured after 20 mins by SDS-PAGE based ABPP analysis; assay type: cell-free; settings: HEK-293T; how it was run: as §1
T1 sequence (whole entry): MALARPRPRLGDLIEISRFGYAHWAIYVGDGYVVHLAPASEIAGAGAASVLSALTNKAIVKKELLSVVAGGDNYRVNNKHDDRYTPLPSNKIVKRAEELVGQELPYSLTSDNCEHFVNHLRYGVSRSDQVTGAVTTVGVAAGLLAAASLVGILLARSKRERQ

[3] = target: T2, Phospholipase A and acyltransferase 4 (Homo sapiens, UniProt Q9UL19); assay: Inhibition of full-length C-terminal FLAG-tagged human PLAAT4 expressed in HEK293T cell lysate preincubated for 30 mins followed by MB064 addition and measured after 20 mins by SDS-PAGE based ABPP analysis; assay type: cell-free, HEK-293T
T2 sequence (Q9UL19 whole entry): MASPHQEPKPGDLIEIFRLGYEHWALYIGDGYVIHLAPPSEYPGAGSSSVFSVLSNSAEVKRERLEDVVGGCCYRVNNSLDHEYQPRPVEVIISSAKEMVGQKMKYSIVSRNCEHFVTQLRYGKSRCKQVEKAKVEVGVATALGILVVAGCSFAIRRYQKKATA
How it was run: (§2)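 Dose–response competitive ABPP on cytosol only, from HEK293T overexpressing FLAG-tagged PLAAT. Inhibitor 30 min rt, then MB064 20 min rt. PLAAT2 0.25 μg/μL with 250 nM probe; PLAAT3 0.5 μg/μL with 250 nM; PLAAT4 and PLAAT5 1 μg/μL with 500 nM. Fluorescence normalized to Coomassie. IC50 from curves, reported as pIC50 ± SEM, n = 3.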

[4] = target: T3, Phospholipase A and acyltransferase 5 (Homo sapiens, UniProt Q96KN8); assay: Inhibition of full-length C-terminal FLAG-tagged human PLAAT5 expressed in HEK293T cell lysate preincubated for 30 mins followed by MB064 addition and measured after 20 mins by SDS-PAGE based ABPP analysis; assay type: cell-free, HEK-293T; how it was run: as §2
T3 sequence (Q96KN8 whole entry): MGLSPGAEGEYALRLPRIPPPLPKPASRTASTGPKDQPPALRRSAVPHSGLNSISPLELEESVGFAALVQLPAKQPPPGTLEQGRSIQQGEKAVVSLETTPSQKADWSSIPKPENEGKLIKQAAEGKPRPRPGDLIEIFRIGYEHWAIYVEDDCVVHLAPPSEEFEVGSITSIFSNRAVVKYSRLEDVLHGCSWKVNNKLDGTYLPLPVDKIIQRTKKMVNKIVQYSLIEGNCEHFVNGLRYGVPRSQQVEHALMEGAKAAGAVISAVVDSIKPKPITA

[5] = target: Phospholipase A and acyltransferase 4 (Homo sapiens) (UniProt Q9UL19); assay: Inhibition of full-length C-terminal FLAG-tagged human PLAAT4 expressed in HEK293T cell lysate at 10 uM preincubated for 30 mins followed by MB064 addition and measured after 20 mins by SDS-PAGE based ABPP analysis; assay type: cell-free; settings: HEK-293T; how it was run: as §1
[6] = target: T4, Phospholipase A and acyltransferase 5 (Homo sapiens) (UniProt Q96KN8); assay: Inhibition of full-length C-terminal FLAG-tagged human PLAAT5 expressed in HEK293T cell lysate at 10 uM preincubated for 30 mins followed by MB064 addition and measured after 20 mins by SDS-PAGE based ABPP analysis; assay type: cell-free; settings: HEK-293T; how it was run: as §1
T4 sequence (whole entry): T3 sequence (Q96KN8 whole entry)

[7] = target: T5, Phospholipase A and acyltransferase 2 (Homo sapiens, UniProt Q9NWW9); assay: Inhibition of full-length C-terminal FLAG-tagged human PLAAT2 expressed in HEK293T cell lysate preincubated for 30 mins followed by MB064 addition and measured after 20 mins by SDS-PAGE based ABPP analysis; assay type: cell-free, HEK-293T; how it was run: as §2
T5 sequence (Q9NWW9 whole entry): T1 sequence (whole entry)

[8] = target: T6, Phospholipase A and acyltransferase 3 (Homo sapiens, UniProt P53816); assay: Inhibition of full-length C-terminal FLAG-tagged human PLAAT3 expressed in HEK293T cell lysate preincubated for 30 mins followed by MB064 addition and measured after 20 mins by SDS-PAGE based ABPP analysis; assay type: cell-free, HEK-293T; how it was run: as §2
T6 sequence (P53816 whole entry): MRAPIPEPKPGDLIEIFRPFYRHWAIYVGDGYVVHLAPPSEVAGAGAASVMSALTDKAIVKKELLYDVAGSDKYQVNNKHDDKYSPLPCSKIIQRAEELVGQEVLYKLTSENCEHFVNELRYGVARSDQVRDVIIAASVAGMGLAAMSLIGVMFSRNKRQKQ

Homo sapiens [9] = species on record: Homo sapiens; assay: Selectivity index, difference between pIC50 for full-length C-terminal FLAG-tagged human PLAAT5 expressed in HEK293T cell lysate to pIC50 for full-length C-terminal FLAG-tagged human PLAAT4 expressed in HEK293T cell lysate
How it was run: (§3)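 Cytosol of HEK293T cells transiently transfected (PEI) with C-terminal FLAG-tagged human PLAAT, harvested at 48 or 72 h. Dose-response: pretreated with inhibitor or DMSO for 30 min at rt, then labelled with MB064 for 20 min at rt. Protein and MB064: PLAAT2 0.25 μg/μL, 250 nM; PLAAT3 0.5 μg/μL, 250 nM; PLAAT4 1 μg/μL, 500 nM; PLAAT5 1 μg/μL, 500 nM. Read by SDS-PAGE in-gel fluorescence normalized to Coomassie. Triplicate pIC50s; index is the pIC50 difference.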

Homo sapiens [10] = species on record: Homo sapiens; assay: Selectivity index, difference between pIC50 for full-length C-terminal FLAG-tagged human PLAAT5 expressed in HEK293T cell lysate to pIC50 for full-length C-terminal FLAG-tagged human PLAAT3 expressed in HEK293T cell lysate; how it was run: as §3
Homo sapiens [11] = species on record: Homo sapiens; assay: Selectivity index, difference between pIC50 for full-length C-terminal FLAG-tagged human PLAAT5 expressed in HEK293T cell lysate to pIC50 for full-length C-terminal FLAG-tagged human PLAAT2 expressed in HEK293T cell lysate; how it was run: as §3

| Compound | inhibition [1] | inhibition [2] | IC50 [3] | IC50 [4] | inhibition [5] | inhibition [6] | IC50 [7] | IC50 [8] | Selectivity Index (Homo sapiens [9]) | Selectivity Index (Homo sapiens [10]) | Selectivity Index (Homo sapiens [11]) |
| --- | --- | --- | --- | --- | --- | --- | --- | --- | --- | --- | --- |
| O=C(NCCc1ccccc1)C(O)CCc1ccc(Cl)cc1 (stereo not given) | inactive | inactive | > 10 µM | > 10 µM | inactive | inactive | > 10 µM | > 10 µM |  |  |  |
| O=C(CCc1ccc(Oc2ccccc2)cc1)C(=O)NCCc1ccccc1 |  |  | 1.26 µM | 0.126 µM |  |  | 3.98 µM | 3.98 µM | 10 to 30 | 10 to 30 | 10 to 30 |
